Experimental data: ChEMBL document CHEMBL1157086, “Sesquiterpenoid aminoquinones from the marine sponge Dysidea sp” (J Nat Prod, 2010)
Activity calls are given as the source filed them. The calls are words filed in the database; no cut-off is given here.

Experiments:
[1] = system: Radical scavenging activity; assay: Antioxidant activity assessed as DPPH radical scavenging activity after 30 mins; format: functional
Method in brief: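 In EtOH, test concentrations 5, 10, 20, 50, 100 µM mixed with DPPH (0.1 mM final). A517 read after 30 min. Percent inhibition calculated against DPPH-only control, corrected for the compound's own absorbance at 517 nm. IC50 taken from the plotted inhibition curve as the concentration scavenging 50% of DPPH. Trolox served as positive control.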

Escherichia coli = assay: Antibacterial activity against Escherichia coli at 100 ug/ml; format: functional, organism-based
Staphylococcus aureus = assay: Antibacterial activity against Staphylococcus aureus at 100 ug/ml; format: functional, organism-based
Candida albicans = assay: Antifungal activity against Candida albicans at 100 ug/ml; format: functional, organism-based
Ehrlich = assay: Cytotoxicity activity against mouse EAC at 100 ug/ml; format: functional, cell-based

SMILES: Cc1c(C)c2c(c(C)c1O)CCC(C)(C(=O)O)O2 (centres undefined) [TROLOX]
- IC50 [1]: 16 µM

SMILES: C=C1CCC[C@H]2[C@](C)(Cc3cc(O)ccc3O)[C@@H](C)CC[C@@]12C [ARENAROL]
- IC50 [1]: 19 µM

SMILES: C=C1CCC[C@H]2[C@](C)(CC3=CC(=O)C(Nc4ccc(O)c(C[C@]5(C)[C@@H](C)CC[C@@]6(C)C(=C)CCC[C@@H]56)c4)=CC3=O)[C@@H](C)CC[C@@]12C [POPOLOHUANONE F]
- Activity (Escherichia coli): inactive
- Activity (Staphylococcus aureus): inactive
- Activity (Candida albicans): inactive
- Activity (Ehrlich): inactive
- IC50 [1]: 35 µM

SMILES: C=C1CCC[C@H]2[C@](C)(CC3=CC(=O)C(NC)=CC3=O)[C@@H](C)CC[C@@]12C
- Activity (Escherichia coli): inactive
- Activity (Staphylococcus aureus): inactive
- Activity (Candida albicans): inactive
- Activity (Ehrlich): inactive

SMILES: C=C1CCC[C@H]2[C@](C)(CC3=CC(=O)C=C(Nc4ccc(O)c(C[C@]5(C)[C@@H](C)CC[C@@]6(C)C(=C)CCC[C@@H]56)c4)C3=O)[C@@H](C)CC[C@@]12C [POPOLOHUANONE A]
- IC50 [1]: 35 µM

SMILES: C=C1CCC[C@H]2[C@](C)(CC3=CC(=O)C=C(N)C3=O)[C@@H](C)CC[C@@]12C
- Activity (Escherichia coli): inactive
- Activity (Staphylococcus aureus): inactive
- Activity (Candida albicans): inactive
- Activity (Ehrlich): inactive

SMILES: C=C1CCC[C@H]2[C@](C)(CC3=CC(=O)C(N)=CC3=O)[C@@H](C)CC[C@@]12C
- Activity (Escherichia coli): inactive
- Activity (Staphylococcus aureus): inactive
- Activity (Candida albicans): inactive
- Activity (Ehrlich): inactive

SMILES: C=C1CCC[C@H]2[C@](C)(CC3=CC(=O)C=C(NC)C3=O)[C@@H](C)CC[C@@]12C
- Activity (Escherichia coli): inactive
- Activity (Staphylococcus aureus): inactive
- Activity (Candida albicans): inactive
- Activity (Ehrlich): inactive
